This is one part of a sample in which hits are shown more often than they occur.
UPR XBP1 act = activators of adaptive arm of unfolded protein response (XBP1) | CHO-XBP1 luciferase reporter, IRE1-XBP1 UPR activation, luminescence; percent of tunicamycin response, DMSO as zero | activation, % at 20 µM | 0.33% of 330,000 active;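 active = versus positive control, 20 µM dose yields 30% or more activation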;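 also: 100% = tunicamycin at 10 µg/mL and 0% = DMSO only wells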
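Material – CHO cell line with stable XBP1 luciferase reporter · Buffer or medium – F12 plus 10% FBS · Compound – single point, 20 µM final compound, 1% DMSO · Schedule – 16-18 h cell attachment at 37 °C, then 6 h compound exposure · Signal – Steady-Glo luminescence read · Benchmarks – high control tunicamycin 10 µg/mL final, low control DMSO vehicle only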
UPR CHOP act = activators of apoptotic arm of unfolded protein response (CHOP); AID 449763; activation, % at 10 µM; 0.34% of 330,000 active; CHO-CHOP luciferase reporter, UPR activation, luminescence; percent of tunicamycin response over DMSO baseline;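 active = at 10 µM dose, activation of 40% or more, normalized to positive control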;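 also: 100% = tunicamycin at 10 µg/mL and 0% = DMSO alone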
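assay system = CHO CHOP reporter cells | amount = 500 CHO-CHOP cells per well | buffer or medium = F12 with 10% FBS | incubation = 16-18 h cell attachment, then 6 h compound exposure, 37 °C | detection = luminescence read with Steady-Glo | read-out = percent activation relative to tunicamycin control | controls = tunicamycin high control, DMSO low control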
CHOP inh = blocks CHOP induction under ER stress. inhibition, % at 10 µM. 3.8% of 220,000 active. CHO-K1 CHOP-promoter luciferase, tunicamycin-induced, 15-18 h;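 active = compounds that reduced the stress-induced luciferase reporter signal by more than about 70% of percent inhibition, limit read from the data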;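 also: 0% = tunicamycin plus vehicle and 100% = wells without tunicamycin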
V-ATPase pH = yeast V-ATPase proton transport regulation by pHLuorin; S. cerevisiae, pHLuorin cytosolic pH fluorescence; response, % at 10 µM; 0.37% of 350,000 active; AID 504577; in the data active = response mostly above about 7.3%, no sharp cut-off; inactive = mostly below about 5.4%; also: actives read high
TbMetRS inhib = blocks T. brucei methionyl-tRNA synthetase activity | purified T. brucei MetRS, ATP depletion, Kinase-Glo luminescence | 0.4% of 360,000 active | inhibition, % at 11.9 µM;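 active = inhibition above a per-plate cutoff of the control wells' mean inhibition plus 3 SD, cut at about 5.5% in these data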;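 also: 0% = DMSO wells median and 100% = median of wells with control inhibitor compound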
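Material: parasite MetRS enzyme / Replication: singlicate, one well per compound / Signal: luminescence of leftover ATP / Schedule: 2 h aminoacylation at 25 °C after 15 min preincubation / Medium: HEPES-MgCl2-KCl buffer plus DTT, spermine, BSA, pyrophosphatase / Doses: 11.9 µM single point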
* marks the source's active call; other numbers are inactive results.

How did CC(C)CNC(=O)NC(=O)COC(=O)C1CSC2(c3ccc(F)cc3)CCC(=O)N12 (stereo not drawn) do in these assays?
UPR XBP1 act: -4.7; UPR CHOP act: 4.7; CHOP inh: 30.2; V-ATPase pH: 1.1; TbMetRS inhib: -1.5

How did O=C(COC(=O)c1ccc2ccccc2n1)NCc1ccccc1 do in these assays?
UPR XBP1 act: -1.8; UPR CHOP act: 0.6; CHOP inh: -9.0; V-ATPase pH: 3.6; TbMetRS inhib: -0.2

Results for O=C(Cc1c[nH]c2ccccc12)N1CCN(S(=O)(=O)c2ccc(Cl)cc2)CC1 ?
UPR XBP1 act: -0.6; UPR CHOP act: 0.6; V-ATPase pH: 2.4; TbMetRS inhib: 0.0

How did CCOC(=O)C1CCN(S(=O)(=O)c2ccc3c4c(cccc24)C(=O)N3CC)CC1 do in these assays?
UPR XBP1 act: -3.6; UPR CHOP act: -1.3; V-ATPase pH: 4.1; TbMetRS inhib: -0.3

What do the screens show for `N#Cc1nc(-c2cccs2)oc1NCc1ccc2c(c1)OCO2`?
UPR XBP1 act: 0.3; UPR CHOP act: 0.0; CHOP inh: -16.9; V-ATPase pH: -1.3; TbMetRS inhib: -1.6

What do the screens show for `O=C1OC(c2ccc(F)cc2)=N/C1=C\c1ccc(Br)o1`?
UPR XBP1 act: -0.6; UPR CHOP act: 0.9; CHOP inh: 73.1*; V-ATPase pH: -2.4; TbMetRS inhib: -0.6

How did C=CCN(CC=C)CCOc1cccc2ccccc12 do in these assays?
UPR XBP1 act: 1.3; UPR CHOP act: 1.7; CHOP inh: 75.5*; V-ATPase pH: -3.7; TbMetRS inhib: -0.7

What do the screens show for `COC(=O)c1ccccc1NC(=O)c1cc(-c2ccco2)on1`?
UPR XBP1 act: -0.4; UPR CHOP act: 2.0; V-ATPase pH: -3.4; TbMetRS inhib: -1.1

How did C/C(=C\c1ccco1)C1C(C#N)=C(N)Oc2n[nH]c(-c3ccccc3)c21 (stereo not drawn) do in these assays?
UPR XBP1 act: 2.4; UPR CHOP act: -1.4; CHOP inh: 23.9; V-ATPase pH: -1.5; TbMetRS inhib: -0.2

How did Cc1ccc(/C=C/C(=O)NCCc2cccc(Cl)c2)o1 do in these assays?
UPR XBP1 act: -3.2; UPR CHOP act: 2.2; V-ATPase pH: 0.8; TbMetRS inhib: 0.0

What do the screens show for `CCc1nnc(NC(=O)C(C)Sc2ccccc2)s1` (stereo not drawn)?
UPR XBP1 act: -1.7; UPR CHOP act: 0.6; CHOP inh: 28.8; V-ATPase pH: 0.6; TbMetRS inhib: -0.1

Results for CC1(C)Cc2c(C#N)c(N3CCN(C(=O)c4ccco4)CC3)nc(Cc3ccccc3)c2CO1 ?
UPR XBP1 act: -6.6; UPR CHOP act: 3.0; CHOP inh: 87.6*; V-ATPase pH: -3.6; TbMetRS inhib: 0.4

What do the screens show for `CC1CCc2sc(C(=O)OC(C)C(=O)Nc3ncc(Cl)cc3Cl)cc2C1` (stereo not drawn)?
UPR XBP1 act: 3.0; UPR CHOP act: -0.9; CHOP inh: 90.0*

How did COC(=O)C(CCSC)NC(=O)CNS(=O)(=O)c1ccc(Br)cc1 (stereo not drawn) do in these assays?
UPR XBP1 act: 0.9; UPR CHOP act: 0.5; CHOP inh: 80.5*; V-ATPase pH: 2.5; TbMetRS inhib: -0.8

How did O=C(O)C(Cc1cn[nH]n1)=NO do in these assays?
UPR XBP1 act: 8.2; UPR CHOP act: -2.9; CHOP inh: 8.0; V-ATPase pH: 0.8; TbMetRS inhib: 0.3

Results for Cc1nn2cc(-c3ncc(C(F)(F)F)cc3Cl)cnc2c1Br ?
UPR XBP1 act: -4.7; UPR CHOP act: -0.6; CHOP inh: 74.1*; V-ATPase pH: 3.5; TbMetRS inhib: -1.3

What do the screens show for `O=C(/C=C/c1ccc([N+](=O)[O-])cc1)Nc1cccc(S(=O)(=O)NC2=NCCCCC2)c1`?
UPR XBP1 act: -4.4; UPR CHOP act: -0.5; V-ATPase pH: -3.5; TbMetRS inhib: 0.2

Results for C=CCn1c(SCC(=O)N2CCN(c3ccccc3)CC2)nc2c([nH]c3ccccc32)c1=O ?
UPR XBP1 act: 72.9*; UPR CHOP act: 20.6; V-ATPase pH: -1.3; TbMetRS inhib: -0.2

How did COc1ccc(C(=O)C2CCCN(S(=O)(=O)c3ccccc3F)C2)c(C)c1 (stereo not drawn) do in these assays?
UPR XBP1 act: -1.6; UPR CHOP act: 0.5; V-ATPase pH: 5.7; TbMetRS inhib: -0.1

Results for O=C(NCc1nc2ccccc2[nH]1)C1=C[C@@H](c2ccc3c(c2)OCO3)C[C@@H](OCc2ccc(CO)cc2)O1 ?
UPR XBP1 act: -3.2; UPR CHOP act: 7.3; CHOP inh: 25.5

Assay outcomes: PubChem, several laboratories
